Measured values published in ChEMBL document CHEMBL1132309, “(R)-3,3,3-Trifluoro-2-hydroxy-2-methylpropionamides are orally active inhibitors of pyruvate dehydrogenase kinase” (J Med Chem, 1999).
The source made the active and inactive calls. No cut-off for these calls is given here.

Tests used:
[1] = biological target: pyruvate dehydrogenase kinase (Sus scrofa); assay: In vitro inhibitory activity against Pyruvate dehydrogenase kinase by primary enzymatic assay
[2] = biological target: Pyruvate dehydrogenase kinase (Homo sapiens, UniProt Q15119+Q15120+Q16654+Q15118); assay: […] inhibion of pyruvate dehydrogenase kinase, increased oxidation of lactate; type: functional
Method in brief: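 Human fibroblasts, modified Ofenstein assay: conversion of [14C]lactate to 14CO2, taken as activation of the PDH complex. EC50 in μM ± standard error.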

[3] = biological target: T1, Pyruvate dehydrogenase kinase (Rattus norvegicus) (UniProt Q63065+A6IPZ9+Q64536+O54937); assay: In vivo inhibition of pyruvate dehydrogenase kinase, reduced lactate level in normal 24 hr r fasted rats at 300 umol/kg oral dose; Not active; type: functional, organism-based
[4] = The time to reach maximum concentration of compound was measured at the dose of 100 umol/kg; type: ADME, organism-based; details: rat, in vivo
Method in brief: (§1)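 Oral dosing at 30, 100 and 300 μmol/kg. Blood plasma concentrations followed to give peak concentration and estimated half-life.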

[5] = The biological half life the compound was measured at the dose of 100 umol/kg; type: ADME, organism-based; details: rat, in vivo
Method in brief: as §1

[6] = The area under the curve of compound was measured at the dose of 100 umol/kg; type: ADME, organism-based; details: rat, in vivo
Method in brief: as §1

[7] = The maximum concentration of compound was measured at the dose of 100 umol/kg; type: ADME, organism-based; design: dose 100 umol/kg; details: rat, in vivo
Method in brief: as §1

[8] = biological target: T1, Pyruvate dehydrogenase kinase (Rattus norvegicus); assay: In vivo inhibition of pyruvate dehydrogenase kinase, reduced lactate level in normal 24 hr r fasted rats at 30 umol/kg oral dose; type: functional, organism-based; design: scale not given: the % may be the effect or the level left
[9] = biological target: T1, Pyruvate dehydrogenase kinase (Rattus norvegicus); assay: In vivo inhibition of pyruvate dehydrogenase kinase, reduced lactate level in normal 24 hr r fasted rats at 100 umol/kg oral dose; type: functional, organism-based; design: scale not given: the % may be the effect or the level left
[10] = biological target: T1, Pyruvate dehydrogenase kinase (Rattus norvegicus); assay: In vivo inhibition of pyruvate dehydrogenase kinase, reduced lactate level in normal 24 hr r fasted rats at 300 umol/kg oral dose; type: functional, organism-based; design: scale not given: the % may be the effect or the level left
[11] = The area under the curve of compound was measured at the dose of 300 umol/kg; type: ADME, organism-based; details: rat, in vivo
Method in brief: as §1

[12] = The maximum concentration of compound was measured at the dose of 300 umol/kg; type: ADME, organism-based; design: dose 300 umol/kg; details: rat, in vivo
Method in brief: as §1

[13] = The time to reach maximum concentration of compound was measured at the dose of 300 umol/kg; type: ADME, organism-based; details: rat, in vivo
Method in brief: as §1

[14] = biological target: T1, Pyruvate dehydrogenase kinase (Rattus norvegicus); assay: In vivo inhibition of pyruvate dehydrogenase kinase, reduced lactate level in normal 24 hr r fasted rats at 1 mmol/kg oral dose; type: functional, organism-based; design: scale not given: the % may be the effect or the level left
[15] = biological target: T1, Pyruvate dehydrogenase kinase (Rattus norvegicus); assay: In vivo inhibition of pyruvate dehydrogenase kinase, reduced lactate level in normal 24 hr r fasted rats at 10 umol/kg oral dose; type: functional, organism-based; design: scale not given: the % may be the effect or the level left
[16] = biological target: T1, Pyruvate dehydrogenase kinase (Rattus norvegicus); assay: In vivo inhibition of pyruvate dehydrogenase kinase, reduced lactate level in normal 24 hr r fasted rats at 1 umol/kg oral dose; type: functional, organism-based; design: scale not given: the % may be the effect or the level left
[17] = biological target: T1, Pyruvate dehydrogenase kinase (Rattus norvegicus); assay: In vivo inhibition of pyruvate dehydrogenase kinase, reduced lactate level in normal 24 hr r fasted rats at 3 umol/kg oral dose; type: functional, organism-based; design: scale not given: the % may be the effect or the level left
[18] = The time to reach maximum concentration of compound was measured at the dose of 30 umol/kg; type: ADME, organism-based; details: rat, in vivo
Method in brief: as §1

[19] = biological target: T1, Pyruvate dehydrogenase kinase (Rattus norvegicus); assay: In vivo inhibition of pyruvate dehydrogenase kinase, reduced lactate level in normal 24 hr r fasted rats at 100 uMmol/kg oral dose; type: functional, organism-based; design: dose or concentration left out as unconfirmed
[20] = The biological half life the compound was measured at the dose of 30 umol/kg; type: ADME, organism-based; details: rat, in vivo
Method in brief: as §1

[21] = The maximum concentration of compound was measured at the dose of 30 umol/kg; type: ADME, organism-based; design: dose 30 umol/kg; details: rat, in vivo
Method in brief: as §1

[22] = The area under the curve of compound was measured at the dose of 30 umol/kg; type: ADME, organism-based; details: rat, in vivo
Method in brief: as §1

Which IC50 [1] does the source give for `C[C@@](O)(C(=O)Nc1ccccc1Cl)C(F)(F)F` here?
The IC50 was 300 nM.

What about the EC50 [2] of the same compound?
The EC50 was 5400 nM.

And the Control [3]?
The Control was “inactive”.

With `C[C@@](O)(C(=O)Nc1ccc(C(=O)O)cc1Cl)C(F)(F)F` as the compound, how does the IC50 [1] read?
The IC50 was 90 nM.

And the Tmax [4]?
Its Tmax is 0.5 h.

And the half-life [5]?
The half-life was 4.6 h.

What about the AUC [6] of the same compound?
Its AUC is 143 µM·h.

What about the Cmax [7] of the same compound?
Its Cmax is 87.3 µM.

And the Control [8]?
Its Control is 98%.

And the Control [9]?
Its Control is 70%.

What about the EC50 [2] of the same compound?
The EC50 was 1400 nM.

With `C[C@@](O)(C(=O)Nc1ccc(S(=O)(=O)N2CCNCC2)cc1Cl)C(F)(F)F` as the compound, how does the IC50 [1] read?
The IC50 was 55 nM.

And the Control [10]?
The Control was 72%.

What about the AUC [11] of the same compound?
Its AUC is 670 µM·h.

What about the Cmax [12] of the same compound?
The Cmax was 53.8 µM.

What about the EC50 [2] of the same compound?
The EC50 was 17000 nM.

What about the Tmax [13] of the same compound?
The Tmax was 6 h.

For `COC(=O)c1ccc(NC(=O)[C@@](C)(O)C(F)(F)F)c(Cl)c1`, which IC50 [1] is on record?
Its IC50 is 120 nM.

Which IC50 [1] does the source give for `C[C@@](O)(C(=O)Nc1ccc(S(=O)(=O)N2CCCCC2)cc1)C(F)(F)F` here?
Its IC50 is 9300 nM.

For `C[C@@](O)(C(=O)N1CCN(C(=O)c2ccc(C#N)cc2)CC1)C(F)(F)F`, which IC50 [1] is on record?
Its IC50 is 6700 nM.

Which results are given for `C[C@@](O)(C(=O)Nc1ccc(C(=O)N2CCCCC2)cc1Cl)C(F)(F)F`?
IC50 [1]: 1500 nM; EC50 [2]: 590 nM; Control [3]: inactive

For `C[C@](O)(C(=O)Nc1ccccc1Cl)C(F)(F)F`, which IC50 [1] is on record?
The IC50 was 9800 nM.

For `C[C@@](O)(C(=O)Nc1ccccc1)C(F)(F)F`, which IC50 [1] is on record?
Its IC50 is 35000 nM.

Which Control [3] does the source give for `CC(O)(C(=O)Nc1ccc(C(=O)c2ccccc2)cc1)C(F)(F)F` (single isomer, unassigned) here?
The Control was “inactive”.

For `C[C@@](O)(C(=O)NC1CCCCC1)C(F)(F)F`, which IC50 [1] is on record?
Its IC50 is 6200 nM.

Which IC50 [1] does the source give for `C[C@](O)(C(=O)NC1CCCCC1)C(F)(F)F` here?
Its IC50 is 200000 nM.

Which Control [14] does the source give for `O=C([O-])C(Cl)Cl.[Na+]` here?
Its Control is 70%.

For `C[C@@H]1CN(C(=O)[C@@](C)(O)C(F)(F)F)[C@@H](C)CN1C(=O)c1ccc(C#N)cc1`, which IC50 [1] is on record?
The IC50 was 16.5 nM.

And the Control [15]?
The Control was 74%.

What about the Control [16] of the same compound?
Its Control is 87%.

What about the Control [17] of the same compound?
Its Control is 90%.

What about the EC50 [2] of the same compound?
Its EC50 is 57 nM.

With `C[C@@H]1CN(C(=O)[C@@](C)(O)C(F)(F)F)CCN1C(=O)c1ccc(C#N)cc1` as the compound, how does the IC50 [1] read?
Its IC50 is 79 nM.

And the Control [15]?
Its Control is 90%.

And the Tmax [18]?
Its Tmax is 1.25 h.

And the Control [19]?
The Control was 67%.

And the Control [8]?
The Control was 60%.

What about the half-life [20] of the same compound?
Its half-life is 3 h.

What about the EC50 [2] of the same compound?
The EC50 was 250 nM.

And the Cmax [21]?
Its Cmax is 23.8 µM.

And the AUC [22]?
The AUC was 196 µM·h.

For `C[C@@H]1CN(C(=O)[C@@](C)(O)C(F)(F)F)CCN1C(=O)OCc1ccccc1`, which IC50 [1] is on record?
The IC50 was 21 nM.

Which IC50 [1] does the source give for `C[C@@](O)(C(=O)Nc1ccc(C(=O)c2ccccc2)cc1Cl)C(F)(F)F` here?
Its IC50 is 110 nM.

With `C[C@@H]1CN(C(=O)[C@@](C)(O)C(F)(F)F)[C@@H](C)CN1Cc1ccccc1` as the compound, how does the IC50 [1] read?
The IC50 was 82 nM.

For `C[C@@](O)(C(=O)Nc1ccc(S(=O)(=O)F)cc1Cl)C(F)(F)F`, which IC50 [1] is on record?
Its IC50 is 77 nM.
